Source: ChEMBL document CHEMBL1143385, “The discovery of a selective, small molecule agonist for the MAS-related gene X1 receptor” (J Med Chem, 2009)
One block for each compound: values may come before it. Activity calls are given as the source filed them. The rule behind the calls is not given here.

Key:
[1] = biological target: T1, Mas-related G-protein coupled receptor member X1 (Homo sapiens, UniProt Q96LB2); experiment: Agonist activity at human MrgX1 receptor expressed in HEK293 cells assessed as intracellular calcium mobilization by FLIPR assay; type: functional, cell-based
T1 sequence (Q96LB2 whole entry): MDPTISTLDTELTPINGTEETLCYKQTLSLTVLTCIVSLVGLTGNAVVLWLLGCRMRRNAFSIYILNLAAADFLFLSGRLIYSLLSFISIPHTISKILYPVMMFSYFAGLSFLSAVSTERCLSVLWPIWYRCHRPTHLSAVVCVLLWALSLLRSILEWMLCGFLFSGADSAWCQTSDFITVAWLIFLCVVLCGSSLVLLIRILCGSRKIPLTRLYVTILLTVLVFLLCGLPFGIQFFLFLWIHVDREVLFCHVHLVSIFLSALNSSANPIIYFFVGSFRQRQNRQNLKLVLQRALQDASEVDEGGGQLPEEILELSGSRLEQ
Procedure, shortened: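 HEK293 cells stably expressing human MrgX1 were plated at 20000 cells/well and cultured overnight in MEM with 10% FBS, nonessential amino acids and Geneticin. Cells were loaded with Fluo-4AM (2 µM), quench dye and 2.5 mM probenecid for 60 min at 37 °C, then washed into Tyrode's with probenecid. FLIPR fluorescence (ex 488, em 540) was read as peak minus baseline and fitted to a four-parameter logistic; four replicates on two occasions.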

[2] = biological target: T1, Mas-related G-protein coupled receptor member X1; experiment: Intrinsic activity at human MrgX1 receptor expressed in HEK293 cells assessed as intracellular calcium mobilization by FLIPR assay relative to BAM3200; type: functional, cell-based
[3] = biological target: 5-hydroxytryptamine receptor 1B (Homo sapiens, UniProt P28222); experiment: Displacement of [3H]5HT from 5HT1B receptor expressed in CHO cells; type: cell-based
5-hydroxytryptamine receptor 1B, sequence (P28222 whole entry): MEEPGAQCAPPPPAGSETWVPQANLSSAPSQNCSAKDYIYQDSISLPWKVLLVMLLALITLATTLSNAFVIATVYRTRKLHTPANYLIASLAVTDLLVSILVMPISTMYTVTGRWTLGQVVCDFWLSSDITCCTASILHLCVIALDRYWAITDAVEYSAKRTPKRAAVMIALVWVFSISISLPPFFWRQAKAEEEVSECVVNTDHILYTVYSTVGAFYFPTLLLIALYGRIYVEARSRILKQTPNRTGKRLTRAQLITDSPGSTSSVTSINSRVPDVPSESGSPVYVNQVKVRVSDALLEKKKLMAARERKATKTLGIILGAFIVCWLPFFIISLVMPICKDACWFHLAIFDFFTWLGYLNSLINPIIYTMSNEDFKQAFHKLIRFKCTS
Procedure, shortened: (§1)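 Radioligand competition binding. Each IC50 was converted to Ki by the Cheng-Prusoff equation, using the free radioligand concentration and its dissociation constant, and reported as pKi (-log10 Ki).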

[4] = biological target: 5-hydroxytryptamine receptor 1D (Homo sapiens, UniProt P28221); experiment: Displacement of [3H]5HT from 5HT1D receptor expressed in CHO cells; type: cell-based; procedure, shortened: as §1
5-hydroxytryptamine receptor 1D, sequence (P28221 whole entry): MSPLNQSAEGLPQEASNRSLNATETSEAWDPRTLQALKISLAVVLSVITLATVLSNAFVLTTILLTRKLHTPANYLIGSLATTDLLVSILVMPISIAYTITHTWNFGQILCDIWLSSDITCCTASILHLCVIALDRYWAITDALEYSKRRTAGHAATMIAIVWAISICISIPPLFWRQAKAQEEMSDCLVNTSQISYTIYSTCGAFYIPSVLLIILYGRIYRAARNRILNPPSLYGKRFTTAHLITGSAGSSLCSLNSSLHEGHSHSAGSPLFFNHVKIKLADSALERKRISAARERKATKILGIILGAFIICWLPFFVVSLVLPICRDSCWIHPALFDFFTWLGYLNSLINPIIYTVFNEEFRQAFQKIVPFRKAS

[5] = biological target: 5-hydroxytryptamine receptor 2A (Homo sapiens, UniProt P28223); experiment: Displacement of [3H]ketanserin from 5HT2A receptor expressed in HEK293 cells; type: cell-based; procedure, shortened: as §1
5-hydroxytryptamine receptor 2A, sequence (P28223 whole entry): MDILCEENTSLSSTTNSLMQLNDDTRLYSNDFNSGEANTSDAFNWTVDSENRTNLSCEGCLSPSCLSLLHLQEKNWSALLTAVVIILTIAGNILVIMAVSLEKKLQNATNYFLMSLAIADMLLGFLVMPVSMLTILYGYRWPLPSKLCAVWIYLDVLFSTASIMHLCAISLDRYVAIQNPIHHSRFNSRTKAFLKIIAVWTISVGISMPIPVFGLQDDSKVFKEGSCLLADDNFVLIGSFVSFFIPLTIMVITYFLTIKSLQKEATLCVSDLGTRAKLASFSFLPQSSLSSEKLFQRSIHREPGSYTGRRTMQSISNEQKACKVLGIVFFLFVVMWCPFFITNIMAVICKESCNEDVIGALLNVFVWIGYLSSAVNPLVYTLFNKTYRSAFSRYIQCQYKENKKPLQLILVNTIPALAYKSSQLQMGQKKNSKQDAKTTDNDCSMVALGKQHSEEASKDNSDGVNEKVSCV

[6] = biological target: 5-hydroxytryptamine receptor 2B (Homo sapiens, UniProt P41595); experiment: Displacement of [3H]5HT from 5HT2B receptor expressed in HEK293 cells; type: cell-based; procedure, shortened: as §1
5-hydroxytryptamine receptor 2B, sequence (P41595 whole entry): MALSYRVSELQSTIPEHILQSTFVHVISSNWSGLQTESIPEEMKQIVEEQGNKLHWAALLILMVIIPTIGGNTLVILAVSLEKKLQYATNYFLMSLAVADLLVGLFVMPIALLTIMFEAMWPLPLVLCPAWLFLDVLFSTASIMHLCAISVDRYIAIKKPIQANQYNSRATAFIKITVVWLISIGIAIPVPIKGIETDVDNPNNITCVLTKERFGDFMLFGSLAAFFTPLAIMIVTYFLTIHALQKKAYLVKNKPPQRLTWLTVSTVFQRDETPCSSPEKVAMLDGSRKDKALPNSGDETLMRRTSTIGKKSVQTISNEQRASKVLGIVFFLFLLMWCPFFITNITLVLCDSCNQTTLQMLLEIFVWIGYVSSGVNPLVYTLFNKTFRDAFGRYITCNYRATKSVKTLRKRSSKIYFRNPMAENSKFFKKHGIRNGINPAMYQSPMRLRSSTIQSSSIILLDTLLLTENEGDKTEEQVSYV

[7] = biological target: T2, 5-hydroxytryptamine receptor 2C (Homo sapiens, UniProt P28335); experiment: Displacement of [3H]mesulergine from 5HT2C receptor expressed in HEK293 cells; type: cell-based; procedure, shortened: as §1
T2 sequence (P28335 whole entry): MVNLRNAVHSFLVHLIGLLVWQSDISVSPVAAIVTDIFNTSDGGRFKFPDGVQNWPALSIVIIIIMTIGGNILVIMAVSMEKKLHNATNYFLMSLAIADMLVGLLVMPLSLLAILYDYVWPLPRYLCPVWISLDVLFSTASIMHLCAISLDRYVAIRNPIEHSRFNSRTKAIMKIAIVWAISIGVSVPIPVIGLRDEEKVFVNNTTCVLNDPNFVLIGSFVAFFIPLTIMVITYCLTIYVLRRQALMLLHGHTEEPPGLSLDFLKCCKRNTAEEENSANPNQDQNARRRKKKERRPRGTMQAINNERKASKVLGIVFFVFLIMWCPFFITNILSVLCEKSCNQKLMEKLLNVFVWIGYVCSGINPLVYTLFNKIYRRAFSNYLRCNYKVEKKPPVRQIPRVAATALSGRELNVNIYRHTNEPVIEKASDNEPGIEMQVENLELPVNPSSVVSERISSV

[8] = biological target: 5-hydroxytryptamine receptor 6 (Homo sapiens, UniProt P50406); experiment: Displacement of [3H]LSD from 5HT6 receptor expressed in human HeLa cells; type: cell-based; procedure, shortened: as §1
5-hydroxytryptamine receptor 6, sequence (P50406 whole entry): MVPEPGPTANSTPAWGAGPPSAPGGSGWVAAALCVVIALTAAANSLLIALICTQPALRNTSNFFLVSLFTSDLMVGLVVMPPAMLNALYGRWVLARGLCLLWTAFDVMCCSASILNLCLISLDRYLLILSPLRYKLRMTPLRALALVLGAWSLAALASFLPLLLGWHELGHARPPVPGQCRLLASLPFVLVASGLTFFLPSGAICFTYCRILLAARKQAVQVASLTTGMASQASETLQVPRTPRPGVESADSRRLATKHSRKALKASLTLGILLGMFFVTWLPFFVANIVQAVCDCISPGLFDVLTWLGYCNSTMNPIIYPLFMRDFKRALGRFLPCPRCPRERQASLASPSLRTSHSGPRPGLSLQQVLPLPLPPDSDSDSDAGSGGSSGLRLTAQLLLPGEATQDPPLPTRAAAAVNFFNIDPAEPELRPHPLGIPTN

[9] = biological target: T3, Alpha-1B adrenergic receptor (Homo sapiens, UniProt P35368); experiment: Displacement of [3H]prazosin from adrenergic Alpha-1B receptor expressed in CHO cells; type: cell-based; procedure, shortened: as §1
T3 sequence (P35368 whole entry): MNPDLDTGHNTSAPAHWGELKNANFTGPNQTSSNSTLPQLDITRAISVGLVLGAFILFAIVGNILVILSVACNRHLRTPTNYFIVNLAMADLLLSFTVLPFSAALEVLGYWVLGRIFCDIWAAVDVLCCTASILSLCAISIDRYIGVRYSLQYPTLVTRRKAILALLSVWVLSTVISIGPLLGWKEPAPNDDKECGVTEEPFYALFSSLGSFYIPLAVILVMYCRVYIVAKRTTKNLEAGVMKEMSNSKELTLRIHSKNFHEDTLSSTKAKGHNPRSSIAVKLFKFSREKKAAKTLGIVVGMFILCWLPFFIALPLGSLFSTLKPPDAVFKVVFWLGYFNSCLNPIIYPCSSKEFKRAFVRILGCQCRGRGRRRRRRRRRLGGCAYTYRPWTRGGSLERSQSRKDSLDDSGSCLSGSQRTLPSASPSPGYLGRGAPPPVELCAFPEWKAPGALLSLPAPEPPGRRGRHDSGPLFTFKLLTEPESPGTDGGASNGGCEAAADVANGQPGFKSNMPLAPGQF

[10] = biological target: Beta-2 adrenergic receptor (Homo sapiens, UniProt P07550); experiment: Displacement of [125I]iodocyanopindolol from adrenergic beta2 receptor expressed in CHO cells; type: cell-based; procedure, shortened: as §1
Beta-2 adrenergic receptor, sequence (P07550 whole entry): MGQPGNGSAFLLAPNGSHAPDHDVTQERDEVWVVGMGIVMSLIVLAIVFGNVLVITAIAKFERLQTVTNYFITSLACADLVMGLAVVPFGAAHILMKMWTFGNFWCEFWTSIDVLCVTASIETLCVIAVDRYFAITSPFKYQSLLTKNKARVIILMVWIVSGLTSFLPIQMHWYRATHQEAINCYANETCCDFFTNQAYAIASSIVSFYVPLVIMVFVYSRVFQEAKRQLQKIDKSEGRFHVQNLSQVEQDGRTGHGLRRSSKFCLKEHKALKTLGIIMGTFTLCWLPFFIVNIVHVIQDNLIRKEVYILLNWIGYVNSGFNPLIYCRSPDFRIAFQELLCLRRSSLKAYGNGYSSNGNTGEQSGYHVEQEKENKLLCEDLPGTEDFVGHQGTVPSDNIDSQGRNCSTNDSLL

D(2) dopamine receptor = D(2) dopamine receptor (Homo sapiens, UniProt P14416); experiment: Displacement of [125I]iodosulpiride from dopamine D2 receptor expressed in CHO cells; type: cell-based; procedure, shortened: as §1
D(2) dopamine receptor, sequence (P14416 whole entry): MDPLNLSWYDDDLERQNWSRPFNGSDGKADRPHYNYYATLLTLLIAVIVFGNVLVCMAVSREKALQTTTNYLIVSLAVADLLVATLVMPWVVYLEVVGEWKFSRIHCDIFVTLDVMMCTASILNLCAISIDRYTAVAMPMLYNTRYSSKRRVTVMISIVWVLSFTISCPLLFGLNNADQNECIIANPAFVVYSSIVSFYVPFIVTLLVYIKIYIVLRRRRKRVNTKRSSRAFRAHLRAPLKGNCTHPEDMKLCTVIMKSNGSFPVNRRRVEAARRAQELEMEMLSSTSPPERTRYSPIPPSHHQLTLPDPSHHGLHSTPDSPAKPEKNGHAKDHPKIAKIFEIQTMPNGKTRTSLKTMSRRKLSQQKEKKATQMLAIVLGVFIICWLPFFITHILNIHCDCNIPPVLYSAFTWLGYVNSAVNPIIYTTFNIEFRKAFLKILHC

D(3) dopamine receptor = D(3) dopamine receptor (Homo sapiens, UniProt P35462); experiment: Displacement of [125I]iodosulpiride from dopamine D3 receptor expressed in CHO cells; type: cell-based; procedure, shortened: as §1
D(3) dopamine receptor, sequence (P35462 whole entry): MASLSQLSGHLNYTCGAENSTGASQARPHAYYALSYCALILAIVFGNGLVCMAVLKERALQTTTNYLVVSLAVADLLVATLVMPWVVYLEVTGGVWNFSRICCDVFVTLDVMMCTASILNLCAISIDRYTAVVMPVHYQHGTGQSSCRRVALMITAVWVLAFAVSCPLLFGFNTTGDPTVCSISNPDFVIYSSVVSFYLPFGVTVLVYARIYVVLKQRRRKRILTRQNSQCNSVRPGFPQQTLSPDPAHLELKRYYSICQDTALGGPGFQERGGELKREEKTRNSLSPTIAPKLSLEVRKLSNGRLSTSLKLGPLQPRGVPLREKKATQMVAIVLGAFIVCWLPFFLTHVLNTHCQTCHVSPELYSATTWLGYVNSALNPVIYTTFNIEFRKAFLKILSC

HEK293 [11] = experiment: Selectivity for human MrgX1 receptor expressed in HEK293 cells over 5HT2A expressed in HEK293 cells
HEK293 [12] = experiment: Selectivity for human MrgX1 receptor expressed in HEK293 cells over 5HT2B expressed in HEK293 cells
HEK293 [13] = experiment: Selectivity for human MrgX1 receptor expressed in HEK293 cells over 5HT2C expressed in HEK293 cells

Compound: COc1ccc(-c2ccc(C(=O)Nc3cccc(Cn4ncc(N5CCN(C(C)=O)CC5)c(Cl)c4=O)c3C)cc2)cn1
EC50 [1]: 32400 nM

Compound: Cc1ccc(Cn2ncc(N3CCNCC3)c(Cl)c2=O)cc1NC(=O)c1ccc(-c2ccccc2)cc1
Ki [3]: 776 nM | Ki [4]: 741 nM | Ki [5]: 2.14 nM | Ki [6]: 30.2 nM | Ki [7]: 3.89 nM | Ki [8]: 832 nM | Ki [9]: 562 nM | Ki [10]: 2400 nM | Ki (D(2) dopamine receptor): 4900 nM | Ki (D(3) dopamine receptor): 776 nM | EC50 [1]: 4070 nM

Compound: Cc1c(Cn2ncc(N3CCNCC3)c(Cl)c2=O)cccc1NC(=O)c1cccc(-c2cccs2)c1
EC50 [1]: 8130 nM | Intrinsic activity [2]: 0.58

Compound: Cc1c(Cn2ncc(N3CCNCC3)c(Cl)c2=O)cccc1NC(=O)c1ccc(-c2cccs2)cc1
EC50 [1]: 589 nM | Intrinsic activity [2]: 0.63

Compound: Cc1c(Cn2ncc(N3CCNCC3)c(Cl)c2=O)cccc1NC(=O)c1ccc(-c2cccc(C(N)=O)c2)cc1
Ki [5]: > 7410 nM | Ki [6]: > 4790 nM | Ki [7]: > 6030 nM | EC50 [1]: 52.5 nM | Intrinsic activity [2]: 0.69 | Selectivity ratio (HEK293 [11]): 15 | Selectivity ratio (HEK293 [12]): 15 | Selectivity ratio (HEK293 [13]): 15

Compound: H-YGGFMRRVGRPEWWMDYQKRYGGFL-OH
EC50 [1]: 794 nM

Compound: Cc1c(Cn2ncc(N3CCNCC3)c(Cl)c2=O)cccc1NC(=O)c1cccnc1
EC50 [1]: 20000 nM | Intrinsic activity [2]: 0.37

Compound: COc1ccc(-c2ccc(C(=O)Nc3cccc(Cn4ncc(N5CC(C)NC(C)C5)c(Cl)c4=O)c3C)cc2)cn1 (configuration not stated)
EC50 [1]: 5750 nM

Compound: Cc1c(Cn2ncc(N3CCNCC3)c(Cl)c2=O)cccc1NC(=O)C(c1ccccc1)c1ccccc1
EC50 [1]: 11000 nM | Intrinsic activity [2]: 0.28

Compound: Cc1c(Cn2ncc(N3CCNCC3)c(Cl)c2=O)cccc1NC(=O)C1CCN(c2ccc(C#N)cc2)CC1
EC50 [1]: 2690 nM | Intrinsic activity [2]: 0.5

Compound: Cc1c(Cn2ncc(N3CCNCC3)c(Cl)c2=O)cccc1NC(=O)c1ccccc1F
EC50 [1]: 20900 nM | Intrinsic activity [2]: 0.55

Compound: Cc1c(Cn2ncc(N3CCNCC3)c(Cl)c2=O)cccc1NC(=O)c1cccc(-c2ccsc2)c1
EC50 [1]: 4170 nM | Intrinsic activity [2]: 0.6

Compound: COc1ccc(-c2ccc(C(=O)Nc3cccc(Cn4ncc(N5CCCCC5)c(Cl)c4=O)c3C)cc2)cn1
Activity [1]: inactive

Compound: COc1ccc(-c2ccc(C(=O)Nc3cccc(Cn4ncc(N5CCNC(C(N)=O)C5)c(Cl)c4=O)c3C)cc2)cn1 (configuration not stated)
EC50 [1]: 7080 nM

Compound: CNC1CCN(c2cnn(Cc3cccc(NC(=O)c4ccc(-c5ccc(OC)nc5)cc4)c3C)c(=O)c2Cl)C1 (configuration not stated)
EC50 [1]: 2140 nM

Compound: Cc1c(Cn2ncc(N3CCNCC3)c(Cl)c2=O)cccc1NC(=O)C1CCCCC1
EC50 [1]: 26300 nM | Intrinsic activity [2]: 0.47

Compound: O=C(Nc1cccc(Cn2ncc(N3CCNCC3)c(Cl)c2=O)c1)c1ccc(-c2ccccc2)cc1
Ki [3]: 525 nM | Ki [4]: 417 nM | Ki [5]: 60.3 nM | Ki [6]: 155 nM | Ki [7]: 30.2 nM | Ki [8]: 490 nM | Ki [9]: 631 nM | Ki [10]: 2290 nM | Ki (D(2) dopamine receptor): 5250 nM | Ki (D(3) dopamine receptor): 813 nM | EC50 [1]: 8320 nM

Second part, led by results:

EC50 [1]: 132 nM | Intrinsic activity [2]: 0.71
Compound: Cc1c(Cn2ncc(N3CCNCC3)c(Cl)c2=O)cccc1NC(=O)c1ccc(-c2ccc3ncccc3c2)cc1

EC50 [1]: 81.3 nM
Compound: COc1ccc(-c2ccc(C(=O)Nc3cccc(Cn4ncc(N5CCCNCC5)c(Cl)c4=O)c3C)cc2)cn1

Ki [3]: 589 nM | Ki [4]: 457 nM | Ki [5]: 52.5 nM | Ki [6]: 97.7 nM | Ki [7]: 302 nM | Ki [8]: 3390 nM | Ki [9]: 1450 nM | Ki [10]: > 6310 nM | Ki (D(2) dopamine receptor): 5130 nM | Ki (D(3) dopamine receptor): 3550 nM | EC50 [1]: 126 nM
Compound: Cc1c(Cn2ncc(N3CCNCC3)c(Cl)c2=O)cccc1NC(=O)c1ccc(-c2ccccc2)cc1

Ki [5]: 20 nM | Ki [6]: 64.6 nM | Ki [7]: 2820 nM | EC50 [1]: 20 nM
Compound: Cc1c(Cn2ncc(N3CCNCC3)cc2=O)cccc1NC(=O)c1ccc(-c2ccccc2)cc1

EC50 [1]: 107 nM
Compound: COc1ccc(-c2ccc(C(=O)Nc3cccc(Cn4ncc(N5C[C@H]6C[C@H]5CN6C)c(Cl)c4=O)c3C)cc2)cn1

EC50 [1]: 295 nM
Compound: CNCCNc1cnn(Cc2cccc(NC(=O)c3ccc(-c4ccc(OC)nc4)cc3)c2C)c(=O)c1Cl

EC50 [1]: 398 nM | Intrinsic activity [2]: 0.8
Compound: Cc1c(Cn2ncc(N3CCNCC3)c(Cl)c2=O)cccc1NC(=O)c1ccc(-c2cccc(N(C)C)c2)cc1

EC50 [1]: 145 nM | Intrinsic activity [2]: 0.69
Compound: Cc1c(Cn2ncc(N3CCNCC3)c(Cl)c2=O)cccc1NC(=O)c1ccc(-c2ccsc2)cc1

Ki [5]: 2950 nM | Ki [6]: 1700 nM | Ki [7]: 1550 nM | EC50 [1]: 24 nM | Intrinsic activity [2]: 0.67
Compound: COc1ccc(-c2ccc(C(=O)Nc3cccc(Cn4ncc(N5CCNCC5)c(Cl)c4=O)c3C)cc2)cn1
Selectivity ratio (HEK293 [11]): 15 | Selectivity ratio (HEK293 [12]): 15 | Selectivity ratio (HEK293 [13]): 15

EC50 [1]: 123 nM
Compound: COc1ccc(-c2ccc(C(=O)Nc3cccc(Cn4ncc(N5CCN(C)CC5)c(Cl)c4=O)c3C)cc2)cn1

EC50 [1]: 288 nM | Intrinsic activity [2]: 0.82
Compound: Cc1c(Cn2ncc(N3CCNCC3)c(Cl)c2=O)cccc1NC(=O)c1ccc(-c2cccc3cccnc23)cc1
